In brackets after ≈: the same amount, converted by molar mass. Activity calls are given as the source filed them.
How the values were obtained:
Mus musculus [1] = assay: Toxicity in PS mouse allografted with mouse P388 cells assessed as survival at 0.2 ug/kg after 4 days; type: organism-based; conditions: in vivo, 0.0002 mg/kg, 96 h
Procedure, shortened: (§1)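 PS (P388) leukemic mice, six started per dose group. Toxicity scored as survivors on the toxicity day over the number of mice started. The toxicity day is normally 4 days after the first injection.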

P388 [2] = assay: Antitumor activity against mouse P388 cells allografted in PS mouse assessed as median survival time at 0.4 ug/kg relative to control; type: functional
Procedure, shortened: (§2)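 P388 leukemia (PS) in mice, six mice started per dose group. Read-out is T/C: median survival time of the treated group divided by that of the untreated control group, expressed as a percent. The NIH protocol counts a compound as active when T/C > 125%.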

Mus musculus [3] = assay: Toxicity in PS mouse allografted with mouse P388 cells assessed as change in body weight at 0.4 ug/kg relative to control; type: organism-based; conditions: in vivo, 0.0004 mg/kg
Procedure, shortened: (§3)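 PS (P388 leukemia) mice, six per dose group. Toxicity read as the difference in grams between the weights of treated and control animals.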

Mus musculus [4] = assay: Toxicity in PS mouse allografted with mouse P388 cells assessed as change in body weight at 3.1 ug/kg relative to control; type: organism-based; conditions: in vivo, 0.0031 mg/kg
Procedure, shortened: (§4)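 P388 (PS) leukemia in mice, 6 mice per dose group. Weight change is the difference in grams between treated and control animals. Survivors are recorded on toxicity day, normally 4 days after the first injection.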

Mus musculus [5] = assay: Toxicity in PS mouse allografted with mouse P388 cells assessed as survival at 0.1 ug/kg after 4 days; type: organism-based; conditions: in vivo, 0.0001 mg/kg, 96 h; procedure, shortened: as §1
Mus musculus [6] = assay: Toxicity in PS mouse allografted with mouse P388 cells assessed as survival at 25 ug/kg after 4 days; type: organism-based; conditions: in vivo, 0.025 mg/kg, 96 h; procedure, shortened: as §1
P388 [7] = assay: Antitumor activity against mouse P388 cells allografted in PS mouse assessed as median survival time at 3.1 ug/kg relative to control; type: functional; procedure, shortened: as §2
Mus musculus [8] = assay: Toxicity in PS mouse allografted with mouse P388 cells assessed as change in body weight at 0.2 ug/kg relative to control; type: organism-based; conditions: in vivo, 0.0002 mg/kg; procedure, shortened: as §3
Mus musculus [9] = assay: Toxicity in PS mouse allografted with mouse P388 cells assessed as survival at 0.4 ug/kg after 4 days; type: organism-based; conditions: in vivo, 0.0004 mg/kg, 96 h; procedure, shortened: as §1
P388 [10] = assay: Antitumor activity against mouse P388 cells allografted in PS mouse assessed as median survival time at 0.2 ug/kg relative to control; type: functional; procedure, shortened: as §2
P388 [11] = assay: Antitumor activity against mouse P388 cells allografted in PS mouse assessed as median survival time at 1.6 ug/kg relative to control; type: functional; procedure, shortened: as §2
P388 [12] = assay: Antitumor activity against mouse P388 cells allografted in PS mouse assessed as median survival time at 25 ug/kg relative to control; type: functional; procedure, shortened: as §2
Mus musculus [13] = assay: Toxicity in PS mouse allografted with mouse P388 cells assessed as change in body weight at 25 ug/kg relative to control; type: organism-based; conditions: in vivo, 0.025 mg/kg; procedure, shortened: as §4
Mus musculus [14] = assay: Toxicity in PS mouse allografted with mouse P388 cells assessed as survival at 0.8 ug/kg after 4 days; type: organism-based; conditions: in vivo, 0.0008 mg/kg, 96 h; procedure, shortened: as §1
Mus musculus [15] = assay: Toxicity in PS mouse allografted with mouse P388 cells assessed as survival at 3.1 ug/kg after 4 days; type: organism-based; conditions: in vivo, 0.0031 mg/kg, 96 h; procedure, shortened: as §1
Paracentrotus lividus = assay: Antimitotic activity against sea urchin eggs assessed as drug level causing inhibition of mitosis; type: functional; conditions: Egg
P388 [16] = assay: Antitumor activity against mouse P388 cells allografted in PS mouse assessed as median survival time at 6.2 ug/kg relative to control; type: functional; procedure, shortened: as §2
Mus musculus [17] = assay: Toxicity in PS mouse allografted with mouse P388 cells assessed as survival at 6.2 ug/kg after 4 days; type: organism-based; conditions: in vivo, 0.0062 mg/kg, 96 h; procedure, shortened: as §1
Mus musculus [18] = assay: Toxicity in PS mouse allografted with mouse P388 cells assessed as change in body weight at 0.1 ug/kg relative to control; type: organism-based; conditions: in vivo, 0.0001 mg/kg; procedure, shortened: as §3
P388 [19] = assay: Antitumor activity against mouse P388 cells allografted in PS mouse assessed as median survival time at 0.1 ug/kg relative to control; type: functional; procedure, shortened: as §2
Mus musculus [20] = assay: Toxicity in PS mouse allografted with mouse P388 cells assessed as change in body weight at 12.5 ug/kg relative to control; type: organism-based; conditions: in vivo, 0.0125 mg/kg; procedure, shortened: as §4
Mus musculus [21] = assay: Toxicity in PS mouse allografted with mouse P388 cells assessed as survival at 1.6 ug/kg after 4 days; type: organism-based; conditions: in vivo, 0.0016 mg/kg, 96 h; procedure, shortened: as §1
P388 [22] = assay: Antitumor activity against mouse P388 cells allografted in PS mouse assessed as median survival time at 12.5 ug/kg relative to control; type: functional; procedure, shortened: as §2
Tubulin (Homo sapiens) = Tubulin (Homo sapiens) (UniProt P68371+Q9H4B7+P0DPH7+P68366+Q13509+Q71U36+P04350+Q3ZCM7+P07437+P68363+Q9BQE3+Q6PEY2+Q13885+Q9BVA1+Q9BUF5); assay: Inhibition of brain tubulin polymerization (unknown origin) at 37 degC by spectrophotometry
Mus musculus [23] = assay: Toxicity in PS mouse allografted with mouse P388 cells assessed as survival at 12.5 ug/kg after 4 days; type: organism-based; conditions: in vivo, 0.0125 mg/kg, 96 h; procedure, shortened: as §1
P388 [24] = assay: Antitumor activity against mouse P388 cells allografted in PS mouse assessed as median survival time at 0.8 ug/kg relative to control; type: functional; procedure, shortened: as §2
Mus musculus [25] = assay: Toxicity in PS mouse allografted with mouse P388 cells assessed as survival at 50 ug/kg after 4 days; type: organism-based; conditions: in vivo, 0.05 mg/kg, 96 h; procedure, shortened: as §1
Mus musculus [26] = assay: Toxicity in PS mouse allografted with mouse P388 cells assessed as change in body weight at 6.2 ug/kg relative to control; type: organism-based; conditions: in vivo, 0.0062 mg/kg; procedure, shortened: as §4
Mus musculus [27] = assay: Toxicity in PS mouse allografted with mouse P388 cells assessed as change in body weight at 50 ug/kg relative to control; type: organism-based; conditions: in vivo, 0.05 mg/kg; procedure, shortened: as §4
P388 [28] = assay: Antitumor activity against mouse P388 cells allografted in PS mouse assessed as median survival time at 50 ug/kg relative to control; type: functional; procedure, shortened: as §2
Mus musculus [29] = assay: Toxicity in PS mouse allografted with mouse P388 cells assessed as change in body weight at 1.6 ug/kg relative to control; type: organism-based; conditions: in vivo, 0.0016 mg/kg; procedure, shortened: as §4
KB = assay: Cytotoxicity against human KB cells; type: functional; conditions: read-out: ED50 (the source's name)
Mus musculus [30] = assay: Toxicity in PS mouse allografted with mouse P388 cells assessed as change in body weight at 0.8 ug/kg relative to control; type: organism-based; conditions: in vivo, 0.0008 mg/kg; procedure, shortened: as §3

SMILES | Activity (Mus musculus [1]) | T/C (P388 [2]) [%] | Activity (Mus musculus [3]) [g] | Activity (Mus musculus [4]) [g] | Activity (Mus musculus [5]) | Activity (Mus musculus [6]) | T/C (P388 [7]) [%] | Activity (Mus musculus [8]) [g] | Activity (Mus musculus [9]) | T/C (P388 [10]) [%] | T/C (P388 [11]) [%] | T/C (P388 [12]) [%] | Activity (Mus musculus [13]) [g] | Activity (Mus musculus [14]) | Activity (Mus musculus [15]) | Activity (Paracentrotus lividus) | T/C (P388 [16]) [%] | Activity (Mus musculus [17]) | Activity (Mus musculus [18]) [g] | T/C (P388 [19]) [%] | other results
COc1cc2cc(c1Cl)N(C)C(=O)C[C@H](OC(=O)C(C)C)[C@]1(C)O[C@H]1[C@H](C)[C@@H]1C[C@@](O)(NC(=O)O1)[C@H](OC)/C=C/C=C(\C)C2OC(C)=O (stereo not given in full) | Non-toxic | 133 | -0.6 | -0.4 | Non-toxic | Non-toxic | 150 | -1.3 | Non-toxic | 125 | 162 | 170 | -0.9 | Non-toxic | Non-toxic | 1 ×10⁻⁷ mol/L | 166 | Non-toxic | -0.5 | 125 | Activity (Mus musculus [20]): -0.8 g; Activity (Mus musculus [21]): Non-toxic; T/C (P388 [22]): 179%; inhibition (Tubulin (Homo sapiens)): Active; Activity (Mus musculus [23]): Non-toxic; T/C (P388 [24]): 137%; Activity (Mus musculus [25]): Non-toxic; Activity (Mus musculus [26]): -0.9 g; Activity (Mus musculus [27]): -1 g; T/C (P388 [28]): <80%; Activity (Mus musculus [29]): -0.7 g; EC50 (KB): 0.0015 ng/mL (≈ 0.00216 nM); Activity (Mus musculus [30]): -1 g
CCC(=O)N(C)[C@@H](C)C(=O)O[C@H]1CC(=O)N(C)c2cc(cc(OC)c2Cl)C/C(C)=C/C=C/[C@@H](OC)[C@@]2(O)C[C@H](OC(=O)N2)[C@@H](C)[C@@H]2O[C@@]12C | Non-toxic | 137 | -0.8 | -0.6 | Non-toxic | Non-toxic | 150 | -1.1 | Non-toxic | 120 | 154 | <80 | -2.2 | Non-toxic | Non-toxic | 1 ×10⁻⁸ mol/L | 125 | Non-toxic | -1.1 | 137 | Activity (Mus musculus [20]): -1.3 g; Activity (Mus musculus [21]): Non-toxic; T/C (P388 [22]): 104%; inhibition (Tubulin (Homo sapiens)): Active; Activity (Mus musculus [23]): Non-toxic; T/C (P388 [24]): 145%; Activity (Mus musculus [25]): Toxic; Activity (Mus musculus [26]): -2.1 g; Activity (Mus musculus [27]): -1.2 g; T/C (P388 [28]): <80%; Activity (Mus musculus [29]): -1.2 g; Activity (Mus musculus [30]): -1.1 g
COc1cc2cc(c1Cl)N(C)C(=O)C[C@H](OC(=O)[C@H](C)N(C)C(=O)CC(C)C)[C@]1(C)O[C@H]1[C@H](C)[C@@H]1C[C@@](O)(NC(=O)O1)[C@H](OC)/C=C/C=C(\C)C2 | Non-toxic | 125 | -1.1 | 0.2 | Non-toxic | Non-toxic | 158 | -0.6 | Non-toxic | 125 | 154 | 116 | -0.4 | Non-toxic | Non-toxic | 1 ×10⁻⁸ mol/L | 154 | Non-toxic | 1.4 | 120 | Activity (Mus musculus [20]): 1.3 g; Activity (Mus musculus [21]): Non-toxic; T/C (P388 [22]): 187%; inhibition (Tubulin (Homo sapiens)): Active; Activity (Mus musculus [23]): Non-toxic; T/C (P388 [24]): 133%; Activity (Mus musculus [25]): Non-toxic; Activity (Mus musculus [26]): 0.8 g; Activity (Mus musculus [27]): -0.5 g; T/C (P388 [28]): <80%; Activity (Mus musculus [29]): -1.3 g; Activity (Mus musculus [30]): 0.7 g
COc1cc2cc(c1Cl)N(C)C(=O)C[C@H](OC(=O)[C@H](C)N(C)C(=O)C(C)C)[C@]1(C)O[C@H]1[C@H](C)[C@@H]1C[C@@](O)(NC(=O)O1)[C@H](OC)/C=C/C=C(\C)C2 | Non-toxic | 155 | 0.4 | -0.9 | Non-toxic | Non-toxic | 145 | 0.1 | Non-toxic | 165 | 155 | <80 | 0.1 | Non-toxic | Non-toxic | 1 nM | 155 | Non-toxic | 0.3 | 125 | Activity (Mus musculus [20]): 0.1 g; Activity (Mus musculus [21]): Non-toxic; T/C (P388 [22]): 120%; inhibition (Tubulin (Homo sapiens)): Active; Activity (Mus musculus [23]): Non-toxic; T/C (P388 [24]): 190%; Activity (Mus musculus [25]): Toxic; Activity (Mus musculus [26]): -1.3 g; Activity (Mus musculus [27]): 0.1 g; T/C (P388 [28]): <80%; Activity (Mus musculus [29]): 0 g; EC50 (KB): 0.0036 ng/mL (≈ 0.005 nM); Activity (Mus musculus [30]): 0.1 g
